Data reported in ChEMBL document CHEMBL2375288, “Synthesis and pharmacokinetic profile of highly deuterated brecanavir analogs” (Eur J Med Chem, 2013).

Columns and labels:
Hepatocyte [1] = test: Drug metabolism in human hepatocytes assessed as formation of -[2H]-(3R,3aS,6aR)-hexahydrofuro[2,3-b]furan-3-yl (2S,3R)-4-(1-(3,4-dihydroxyphenyl)-N-isobutylmethylsulfonamido)-3-hydroxy-1-(4-((2-methylthiazol-4-yl)methoxy)phenyl)butan-2-ylcarbamate at 10 uM after 4 hrs by LC/MS/MS analysis; assay type: ADME, cell-based
Hepatocyte [2] = test: Drug metabolism in rat hepatocytes assessed as formation of -[2H]-6-(5-((N-((2R,3S)-3-(((3R,3aS,6aR)-hexahydrofuro[2,3-b]furan-3-yloxy)carbonylamino)-2-hydroxy-4-(4-((2-methylthiazol-4-yl)methoxy)phenyl)butyl)-N-isobutylsulfamoyl)methyl)-2-methoxyphenoxy)-3,4,5-trihydroxytetrahydro-2H-pyran-2-carboxylic acid at 10 uM after 4 hrs by LC/MS/MS analysis; assay type: ADME, cell-based
Rattus norvegicus [3] = test: Dose-normalized AUC in rat at 0.25 mg/kg, iv; assay type: ADME, organism-based; parameters: dose 0.25 mg/kg, route intravenous; conditions: in vivo
Method in brief: (§1)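 Intravenous dosing at 0.25 mg/kg in fed rats, given as a solution in DMSO/solutol/mannitol (2.5/10/87.5).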

[4] = Half life in rat at 0.25 mg/kg, iv; assay type: ADME, organism-based; parameters: dose 0.25 mg/kg, route intravenous; conditions: in vivo; method in brief: as §1
[5] = Plasma clearance in rat at 0.25 mg/kg, iv; assay type: ADME, organism-based; parameters: dose 0.25 mg/kg, route intravenous; method in brief: as §1
Rattus norvegicus [6] = test: Dose-normalized AUC in rat at 0.25 mg/kg, iv co-administered with 4 mg/kg of ritonavir; assay type: ADME, organism-based; conditions: in vivo
Method in brief: (§2)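 Fed rats received 0.25 mg/kg intravenously as a DMSO/solutol/mannitol (2.5/10/87.5) solution, with ritonavir co-administered at 4 mg/kg.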

[7] = Half life in rat at 0.25 mg/kg, iv co-administered with 4 mg/kg of ritonavir; assay type: ADME, organism-based; conditions: in vivo; method in brief: as §2
[8] = Plasma clearance in rat at 0.25 mg/kg, iv co-administered with 4 mg/kg of ritonavir; assay type: ADME, organism-based; method in brief: as §2

Compound	Stability (Hepatocyte [1])	Stability (Hepatocyte [2])	AUC/dose (Rattus norvegicus [3]) [ng·h/mL/mg]	half-life [4] [min]	clearance [5] [mL/min/kg]	AUC/dose (Rattus norvegicus [6]) [ng·h/mL/mg]	half-life [7] [min]	clearance [8] [mL/min/kg]
[2H]C1([2H])Oc2ccc(S(=O)(=O)N(C[C@@]([2H])(O)[C@H](Cc3ccc(OC([2H])([2H])c4csc(C)n4)cc3)NC(=O)O[C@@]3([2H])CO[C@@]4([2H])OCC[C@H]43)C([2H])([2H])C([2H])(C([2H])([2H])[2H])C([2H])([2H])[2H])cc2O1	Unstable	Unstable	64	12	64	–	–	–
[2H]C1([2H])C[C@@H]2[C@H](O1)OC([2H])([2H])[C@]2([2H])OC(=O)N[C@@H](Cc1ccc(OC([2H])([2H])c2csc(C)n2)cc1)[C@]([2H])(O)CN(C([2H])([2H])C([2H])(C([2H])([2H])[2H])C([2H])([2H])[2H])S(=O)(=O)c1ccc2c(c1)OC([2H])([2H])O2	–	–	59	12	59	–	–	–
Cc1nc(COc2ccc(C[C@H](NC(=O)O[C@H]3CO[C@H]4OCC[C@H]43)[C@H](O)CN(CC(C)C)S(=O)(=O)c3ccc4c(c3)OCO4)cc2)cs1 [BRECANAVIR]	–	–	66	12	65	774	132	5.4
